Test results from ChEMBL document CHEMBL3351932, “Discovery of BI 207524, an indole diamide NS5B thumb pocket 1 inhibitor with improved potency for the potential treatment of chronic hepatitis C virus infection” (J Med Chem, 2014).
Values belong to the compound of their own block, whether it stands above or below them.

Key:
[1] = Permeability across apical to basolateral side in human Caco2 cells; assay type: ADME, cell-based; conditions: Caco-2, read-out: permeability
[2] = Cmax in rat at 10 mg/kg, po; assay type: ADME, organism-based; set-up: dose 10 mg/kg, route oral; conditions: in vivo
Method in brief: (§1)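 Single-compound oral PK after overnight fast; 10 mg/kg given as suspension in 0.5% methylcellulose and 0.3% Tween-80, with or without 1% NMP as added solubilizer; N=3 per dose and route. Plasma kept on ice, centrifuged at 4°C, stored near -20°C, extracted by solid phase, quantified by HPLC-UV or LC/MS against blank-plasma standards (LOQ 7 ng/mL); non-compartmental analysis.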

[3] = Mean residence time in rat at 10 mg/kg, po; assay type: ADME, organism-based; set-up: dose 10 mg/kg, route oral; conditions: in vivo; method in brief: as §1
[4] = Plasma concentration in rat at 4 mg/kg, po cassette dosing after 1 hr; assay type: ADME, organism-based; set-up: dose 4 mg/kg, route oral
Method in brief: (§2)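 Cassette screen: mixture of 4 compounds, each at 4 mg/kg, dosed orally to 2 rats; plasma sampled at 1 h and 2 h, solid-phase extracted and quantified by HPLC-UV or LC/MS against calibration standards in blank plasma (LOQ 7 ng/mL).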

[5] = Volume of distribution at steady state in rat at 2 mg/kg, iv; assay type: ADME, organism-based; set-up: dose 2 mg/kg, route intravenous; conditions: in vivo, read-out: Vdss
Method in brief: (§3)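 Fasted animals dosed IV by bolus at 2 mg/kg in 70% PEG-400:30% water; N=3 per dose and route. Plasma separated at 4°C, stored near -20°C, solid-phase extracted, assayed by HPLC-UV or LC/MS with blank-plasma calibration (r2 > 0.99, LOQ 7 ng/mL); parameters from non-compartmental analysis.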

[6] = Clearance in rat at 2 mg/kg, iv; assay type: ADME, organism-based; set-up: dose 2 mg/kg, route intravenous; conditions: in vivo; method in brief: as §3
[7] = Half life in rat at 2 mg/kg, iv; assay type: ADME, organism-based; set-up: dose 2 mg/kg, route intravenous; conditions: in vivo; method in brief: as §3
[8] = Inhibition of Hepatitis C virus genotype 1b Con1 NS5B RNA dependent RNA polymerase activity using Bright-Glo luciferase substrate by cell-based 1b luciferase reporter assay; set-up: species or system Hepatitis C virus (isolate Con1)
Method in brief: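 Cell-based genotype 1b luciferase reporter replicon assay; EC50 determined in duplicate, values averaged over at least two determinations.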

[9] = Half life in human liver microsomes; assay type: ADME
[10] = Plasma concentration in rat at 4 mg/kg, po cassette dosing after 2 hrs; assay type: ADME, organism-based; set-up: dose 4 mg/kg, route oral; method in brief: as §2
[11] = Oral bioavailability in rat at 10 mg/kg; assay type: ADME, organism-based; conditions: in vivo; method in brief: as §1
[12] = AUC in rat at 10 mg/kg, po; assay type: ADME, organism-based; set-up: dose 10 mg/kg, route oral; conditions: plasma; method in brief: as §1
[13] = Inhibition of HCV full-length NS5B polymerase; set-up: species or system Hepacivirus hominis
Method in brief: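 Polymerase inhibition with full-length NS5B enzyme in a biochemical assay; IC50 averaged from duplicate measurements, at least two determinations.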

[14] = Half life in dog at 2 mg/kg, iv; assay type: ADME, organism-based, Canis lupus familiaris; set-up: dose 2 mg/kg, route intravenous; conditions: in vivo; method in brief: as §3
[15] = system: Rhesus monkey; assay: Volume of distribution at steady state in monkey at 2 mg/kg, iv; assay type: ADME, organism-based, Macaca mulatta; set-up: dose 2 mg/kg, route intravenous; conditions: in vivo; method in brief: as §3
[16] = Inhibition of calf thymus DNA-dependent RNA polymerase; set-up: species or system Bos taurus
[17] = Cmax in monkey at 10 mg/kg, po; assay type: ADME, organism-based, Macaca mulatta; set-up: dose 10 mg/kg, route oral; conditions: rhesus monkey, in vivo; method in brief: as §1
[18] = Oral bioavailability in monkey at 10 mg/kg; assay type: ADME, organism-based, Macaca mulatta; conditions: rhesus monkey, in vivo; method in brief: as §1
[19] = system: Hepatitis C virus; assay: Antiviral activity against Hepatitis C virus genotype 1b assessed as shift in EC50 by cell-based replicon assay in presence of 40% human serum; assay type: functional, Hepacivirus hominis
[20] = Mean residence time in dog at 10 mg/kg, po; assay type: ADME, organism-based, Canis lupus familiaris; set-up: dose 10 mg/kg, route oral; conditions: in vivo; method in brief: as §1
[21] = molecular target: Voltage-gated inwardly rectifying potassium channel KCNH2 (Homo sapiens, UniProt Q12809); assay: Inhibition of human ERG channel at 0.8 uM
Sequence of Voltage-gated inwardly rectifying potassium channel KCNH2 (Q12809 whole entry): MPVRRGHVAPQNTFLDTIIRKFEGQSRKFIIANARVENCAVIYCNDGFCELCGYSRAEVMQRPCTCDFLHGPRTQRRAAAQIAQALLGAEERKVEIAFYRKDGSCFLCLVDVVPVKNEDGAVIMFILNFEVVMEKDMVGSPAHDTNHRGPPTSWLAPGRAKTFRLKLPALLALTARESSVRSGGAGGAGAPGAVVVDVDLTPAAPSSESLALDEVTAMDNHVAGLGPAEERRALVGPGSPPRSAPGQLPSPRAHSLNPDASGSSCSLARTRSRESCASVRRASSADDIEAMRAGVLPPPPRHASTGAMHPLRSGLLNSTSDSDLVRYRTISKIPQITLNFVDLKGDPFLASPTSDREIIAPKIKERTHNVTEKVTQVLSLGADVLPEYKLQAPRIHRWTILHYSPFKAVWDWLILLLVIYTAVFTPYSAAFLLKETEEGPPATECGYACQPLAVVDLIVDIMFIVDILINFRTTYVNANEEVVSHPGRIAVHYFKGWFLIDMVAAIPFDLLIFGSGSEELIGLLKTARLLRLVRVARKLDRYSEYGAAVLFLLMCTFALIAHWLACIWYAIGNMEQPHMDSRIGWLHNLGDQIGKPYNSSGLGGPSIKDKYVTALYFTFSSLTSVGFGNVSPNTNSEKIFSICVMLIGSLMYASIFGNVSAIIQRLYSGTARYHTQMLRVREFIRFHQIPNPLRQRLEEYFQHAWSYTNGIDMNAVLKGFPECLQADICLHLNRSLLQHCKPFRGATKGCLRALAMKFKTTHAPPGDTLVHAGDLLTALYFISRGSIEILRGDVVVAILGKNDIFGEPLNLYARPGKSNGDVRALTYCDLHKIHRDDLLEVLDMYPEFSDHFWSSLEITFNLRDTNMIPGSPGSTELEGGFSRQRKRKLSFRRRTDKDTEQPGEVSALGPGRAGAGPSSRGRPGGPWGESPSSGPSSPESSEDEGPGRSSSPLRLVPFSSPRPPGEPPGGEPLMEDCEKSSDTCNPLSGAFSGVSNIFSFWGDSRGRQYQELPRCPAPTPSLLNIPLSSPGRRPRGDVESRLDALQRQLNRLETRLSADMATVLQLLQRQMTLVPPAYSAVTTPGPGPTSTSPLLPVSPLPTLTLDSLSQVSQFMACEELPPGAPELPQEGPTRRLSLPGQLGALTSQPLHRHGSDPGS

[22] = system: Hepatitis C virus; assay: Antiviral activity against Hepatitis C virus genotype 1b by cell-based replicon assay; assay type: functional, Hepacivirus hominis
[23] = Clearance in dog at 2 mg/kg, iv; assay type: ADME, organism-based, Canis lupus familiaris; set-up: dose 2 mg/kg, route intravenous; conditions: in vivo; method in brief: as §3
[24] = Lipophilicity, log D of the compound at pH 7.4; assay type: physicochemical; conditions: buffer
[25] = Volume of distribution at steady state in dog at 2 mg/kg, iv; assay type: ADME, organism-based, Canis lupus familiaris; set-up: dose 2 mg/kg, route intravenous; conditions: in vivo, read-out: Vdss; method in brief: as §3
[26] = system: Hepatitis C virus; assay: Antiviral activity against Hepatitis C virus genotype 1a by cell-based replicon assay; assay type: functional, Hepacivirus hominis; conditions: subtype 1a
[27] = Cmax in dog at 10 mg/kg, po; assay type: ADME, organism-based, Canis lupus familiaris; set-up: dose 10 mg/kg, route oral; conditions: in vivo; method in brief: as §1
[28] = molecular target: Cytochrome P450 2C19 (Homo sapiens, UniProt P33261); assay: Inhibition of CYP2C19 (unknown origin); assay type: ADME
Sequence of Cytochrome P450 2C19 (P33261 whole entry): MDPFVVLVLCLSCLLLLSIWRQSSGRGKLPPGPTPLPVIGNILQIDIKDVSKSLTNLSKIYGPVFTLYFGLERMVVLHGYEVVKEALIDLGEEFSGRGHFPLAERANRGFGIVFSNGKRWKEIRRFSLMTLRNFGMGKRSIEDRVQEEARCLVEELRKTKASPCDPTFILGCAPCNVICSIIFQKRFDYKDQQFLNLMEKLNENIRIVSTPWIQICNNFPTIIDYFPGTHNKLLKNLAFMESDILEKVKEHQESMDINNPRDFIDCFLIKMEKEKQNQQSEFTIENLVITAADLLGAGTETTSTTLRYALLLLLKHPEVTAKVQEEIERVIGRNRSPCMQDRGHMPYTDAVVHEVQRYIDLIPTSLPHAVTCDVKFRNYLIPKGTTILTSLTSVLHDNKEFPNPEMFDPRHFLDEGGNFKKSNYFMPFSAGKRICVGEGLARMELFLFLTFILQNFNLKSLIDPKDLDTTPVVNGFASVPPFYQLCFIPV

[29] = Plasma protein binding in human; assay type: ADME, cell-free; conditions: read-out: PPB (converted)
[30] = Oral bioavailability in dog at 10 mg/kg; assay type: ADME, organism-based, Canis lupus familiaris; conditions: in vivo; method in brief: as §1
[31] = system: Rhesus monkey; assay: Half life in monkey at 2 mg/kg, iv; assay type: ADME, organism-based, Macaca mulatta; set-up: dose 2 mg/kg, route intravenous; conditions: in vivo; method in brief: as §3
[32] = molecular target: Cytochrome P450 2D6 (Homo sapiens, UniProt P10635); assay: Inhibition of CYP2D6 (unknown origin); assay type: ADME
Sequence of Cytochrome P450 2D6 (P10635 whole entry): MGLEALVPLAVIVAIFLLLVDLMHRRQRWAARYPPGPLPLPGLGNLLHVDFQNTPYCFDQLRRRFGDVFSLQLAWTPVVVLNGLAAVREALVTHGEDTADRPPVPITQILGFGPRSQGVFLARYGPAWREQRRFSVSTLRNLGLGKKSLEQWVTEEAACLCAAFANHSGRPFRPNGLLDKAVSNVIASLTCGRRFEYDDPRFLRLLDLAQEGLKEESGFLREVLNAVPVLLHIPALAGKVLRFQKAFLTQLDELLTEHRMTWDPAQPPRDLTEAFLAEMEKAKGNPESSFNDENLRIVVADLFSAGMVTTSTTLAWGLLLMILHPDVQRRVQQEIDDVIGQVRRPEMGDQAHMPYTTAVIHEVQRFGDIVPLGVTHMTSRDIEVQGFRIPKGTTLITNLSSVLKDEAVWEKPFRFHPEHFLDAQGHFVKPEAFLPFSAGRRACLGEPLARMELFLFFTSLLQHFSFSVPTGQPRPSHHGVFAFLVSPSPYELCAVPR

[33] = system: Salmonella typhimurium; assay: Mutagenic activity in Salmonella typhimurium by Ames test; assay type: toxicity, organism-based; conditions: salmonella enterica subsp. enterica serovar typhimurium
Method in brief: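 Ames test run with and without metabolic activation at doses up to maximum solubility.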

[34] = AUC in monkey at 10 mg/kg, po; assay type: ADME, organism-based, Macaca mulatta; set-up: dose 10 mg/kg, route oral; conditions: rhesus monkey, plasma; method in brief: as §1
[35] = AUC in dog at 10 mg/kg, po; assay type: ADME, organism-based, Canis lupus familiaris; set-up: dose 10 mg/kg, route oral; conditions: plasma; method in brief: as §1
[36] = molecular target: T1, Cytochrome P450 1A2 (Homo sapiens, UniProt P05177); assay: Inhibition of CYP1A2 (unknown origin); assay type: ADME
T1 sequence (P05177 whole entry): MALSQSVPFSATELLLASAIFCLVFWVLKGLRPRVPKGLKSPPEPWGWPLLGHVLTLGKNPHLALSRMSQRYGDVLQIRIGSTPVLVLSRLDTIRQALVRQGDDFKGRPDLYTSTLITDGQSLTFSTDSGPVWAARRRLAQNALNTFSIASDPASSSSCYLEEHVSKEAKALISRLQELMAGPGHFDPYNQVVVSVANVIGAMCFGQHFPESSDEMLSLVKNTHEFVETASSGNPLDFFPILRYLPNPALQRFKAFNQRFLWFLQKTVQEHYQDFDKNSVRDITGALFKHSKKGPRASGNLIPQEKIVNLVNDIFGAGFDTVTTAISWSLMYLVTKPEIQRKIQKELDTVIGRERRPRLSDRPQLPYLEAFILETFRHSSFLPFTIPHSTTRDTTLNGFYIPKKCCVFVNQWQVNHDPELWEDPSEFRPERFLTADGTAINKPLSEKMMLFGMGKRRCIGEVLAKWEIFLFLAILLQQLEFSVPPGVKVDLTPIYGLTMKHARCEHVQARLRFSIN

[37] = Cytotoxicity against human HuH7 cells assessed as cell viability by MTT assay; assay type: cell-based; conditions: Huh-7 cells, read-out: TC50 (the source's name)
[38] = Mean residence time in monkey at 10 mg/kg, po; assay type: ADME, organism-based, Macaca mulatta; set-up: dose 10 mg/kg, route oral; conditions: rhesus monkey, in vivo; method in brief: as §1
[39] = Inhibition of recombinant Hepatitis C virus genotype 1b Con1 NS5B RNA dependent RNA polymerase delta21; set-up: species or system Hepatitis C virus subtype 1b
Method in brief: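 Biochemical polymerase assay with C-terminally truncated genotype 1b NS5B∆21; IC50 taken as mean of duplicates.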

[40] = molecular target: Cytochrome P450 3A4 (Homo sapiens, UniProt P08684); assay: Inhibition of CYP3A4 (unknown origin); assay type: ADME
Sequence of Cytochrome P450 3A4 (P08684 whole entry): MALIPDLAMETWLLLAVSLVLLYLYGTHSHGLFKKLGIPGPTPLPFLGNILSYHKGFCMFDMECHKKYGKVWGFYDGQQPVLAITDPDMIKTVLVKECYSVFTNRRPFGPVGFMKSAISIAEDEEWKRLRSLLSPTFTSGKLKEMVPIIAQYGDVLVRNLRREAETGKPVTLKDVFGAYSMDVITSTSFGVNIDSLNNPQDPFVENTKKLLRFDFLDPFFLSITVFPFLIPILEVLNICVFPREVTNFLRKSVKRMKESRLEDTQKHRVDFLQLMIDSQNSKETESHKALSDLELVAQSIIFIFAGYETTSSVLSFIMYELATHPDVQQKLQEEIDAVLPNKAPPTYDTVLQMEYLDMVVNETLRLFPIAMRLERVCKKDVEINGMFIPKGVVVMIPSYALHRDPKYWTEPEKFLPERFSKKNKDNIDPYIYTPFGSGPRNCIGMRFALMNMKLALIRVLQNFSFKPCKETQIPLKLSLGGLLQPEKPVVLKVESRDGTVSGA

[41] = Dissociation constant, pKa of the compound; assay type: physicochemical
Method in brief: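 pKa derived from pH titration curves.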

[42] = Half life in rat liver microsomes; assay type: ADME
[43] = system: Canis familiaris; assay: Cardiotoxicity in dog assessed as electrocardiographic parameters up to 200 mg/kg; assay type: toxicity, organism-based, Canis lupus familiaris; set-up: dose 200 mg/kg; conditions: in vivo
[44] = molecular target: Cytochrome P450 2C9 (Homo sapiens, UniProt P11712); assay: Inhibition of CYP2C9 (unknown origin); assay type: ADME
Sequence of Cytochrome P450 2C9 (P11712 whole entry): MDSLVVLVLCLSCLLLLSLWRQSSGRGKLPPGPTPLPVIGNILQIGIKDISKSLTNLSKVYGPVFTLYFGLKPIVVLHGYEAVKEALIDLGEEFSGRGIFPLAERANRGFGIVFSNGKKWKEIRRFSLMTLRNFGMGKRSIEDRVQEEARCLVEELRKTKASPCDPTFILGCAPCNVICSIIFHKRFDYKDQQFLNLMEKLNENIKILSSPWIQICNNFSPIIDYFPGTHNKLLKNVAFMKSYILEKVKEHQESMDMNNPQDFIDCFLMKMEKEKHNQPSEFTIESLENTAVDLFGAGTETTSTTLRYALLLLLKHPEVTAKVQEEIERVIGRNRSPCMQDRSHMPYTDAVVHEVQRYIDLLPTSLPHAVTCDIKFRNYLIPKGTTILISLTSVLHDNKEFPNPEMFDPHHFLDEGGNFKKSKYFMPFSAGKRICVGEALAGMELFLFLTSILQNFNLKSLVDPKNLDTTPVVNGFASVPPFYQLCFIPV

[45] = Cardiotoxicity in guinea pig papillary muscles assessed as action potential duration at 90% repolarization
[46] = Permeability across apical at pH6 to basolateral side at pH 7.4 in human Caco2 cells; assay type: ADME, cell-based; conditions: Caco-2, pH 6, read-out: permeability
Method in brief: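 Caco-2 monolayer permeability measured apical to basolateral, apical side at pH 6.0 and basolateral at pH 7.4.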

[47] = Ratio of drug level in rat liver to plasma after 6 hrs; assay type: ADME, cell-free
[48] = system: Rhesus monkey; assay: Clearance in monkey at 2 mg/kg, iv; assay type: ADME, organism-based, Macaca mulatta; set-up: dose 2 mg/kg, route intravenous; conditions: in vivo; method in brief: as §3

- Papp A→B [1]: 17 ×10⁻⁶ cm/s
- Cmax [2]: 2200 nM
- MRT [3]: 3 h
- concentration at 1 h [4]: 1300 nM
- Vd [5]: 0.42 L/kg
- clearance [6]: 6.2 mL/min/kg
- half-life [7]: 1.5 h
- EC50 [8]: 16 nM
- half-life [9]: 1.2 h
- concentration at 2 h [10]: 800 nM
- bioavailability [11]: 17%
- AUC [12]: 6.1 µM·h
- IC50 [13]: 110 nM
Structure (SMILES): CCOc1cc(NC(=O)C2(NC(=O)c3ccc4c(C5CCCC5)c(-c5ccc(F)cn5)n(C)c4c3)CCC2)ccc1/C=C/C(=O)O

- half-life [14]: 4.5 h
- Vdss [15]: 0.6 L/kg
- IC50 [16]: 70000 nM
- Cmax [17]: 9600 nM
- bioavailability [18]: 72%
- MRT [20]: 8 h
- EC50 [22]: 11 nM
- clearance [23]: 1 mL/min/kg
- logD [24]: 4.1
- Vd [25]: 0.38 L/kg
- EC50 [26]: 29 nM
- Cmax [27]: 8100 nM
- IC50 [28]: > 30000 nM
- fraction unbound [29]: 0.004
- Papp A→B [1]: 13 ×10⁻⁶ cm/s
- bioavailability [30]: 29%
- Cmax [2]: 6300 nM
- t1/2 [31]: 3 h
- MRT [3]: 3.6 h
- IC50 [32]: > 30000 nM
- AUC [34]: 53 µM·h
- AUC [35]: 76 µM·h
- IC50 [36]: > 30000 nM
- MRT [38]: 6.1 h
- IC50 [39]: 84 nM
- concentration at 1 h [4]: 3400 nM
- Vd [5]: 0.38 L/kg
- IC50 [40]: > 30000 nM
- pKa [41]: 6.5
- clearance [6]: 2.6 mL/min/kg
- half-life [7]: 2.4 h
- half-life [42]: 1.73 h
- EC50 [8]: 13 nM
- half-life [9]: 1.7 h
- concentration at 2 h [10]: 2300 nM
- IC50 [44]: 13500 nM
- Papp A→B [46]: 13 ×10⁻⁶ cm/s
- bioavailability [11]: 19%
- AUC [12]: 19 µM·h
- Kp at 6 h [47]: 5
- CL [48]: 3.6 mL/min/kg
- IC50 [13]: 110 nM
Structure (SMILES): CCOc1cc(NC(=O)C2(NC(=O)c3ccc4c(C5CCCC5)c(-c5ncc(Cl)cn5)n(C)c4c3)CCC2)ccc1/C=C/C(=O)O
- fold change (FC) [19]: 3.8
- inhibition (INH) [21]: Not Active
- Activity [33]: Non-toxic
- CC50 [37]: 38000 nM
- Activity [43]: Non-toxic
- Activity [45]: Non-toxic
